Measurements as given in ChEMBL document CHEMBL3044723, “Phytotoxins from the leaves of Ruta graveolens” (2004).
Activity calls are given as the source filed them. No cut-off for these calls is given here.

Key:
[1] = test system: Lemna aequinoctialis; assay: Phytotoxicity against Lemna paucicostata assessed as tissue degradation at 250 uM after 4 to 5 days; format: functional, organism-based
[2] = test system: Agrostis stolonifera; assay: Phytotoxicity against Agrostis stolonifera assessed as mortality at 333 uM after 12 days; format: functional, organism-based
Summary of the method: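 Seeds (10 mg) per well of 24-well plates in 250 µL water containing 3% acetone as final concentration; solvent-only controls. Plates were sealed and incubated at 26 °C under continuous light at 173 µmol s⁻¹ m⁻². Concentrations tested were 10, 33, 100 and 333 µM. Phytotoxicity was scored visually against untreated controls.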

[3] = test system: Lactuca sativa; assay: Phytotoxicity against Lactuca sativa cv. Burpee's Iceberg (lettuce) assessed as reduction in chlorophyll content at 100 uM after 7 days by spectrophotometry; format: functional, organism-based
Summary of the method: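 Seeds grown in 24-well plates in water with 3% acetone, at 26 °C under continuous light (173 µmol s⁻¹ m⁻²) for 7 days. Cotyledons from three plants per well were weighed and extracted in 2 mL DMSO at 60 °C for 2 h, then diluted with 1 mL more DMSO. A645 and A663 were read and converted to total chlorophyll (20.2A645 + 8.02A663). Values were normalized to cotyledon weight.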

[4] = test system: Lactuca sativa; assay: Phytotoxicity against Lactuca sativa cv. Burpee's Iceberg (lettuce) assessed as reduction in chlorophyll content compound treated at 100 uM in darkness after 7 days followed by exposure to white light by spectrophotometry; format: functional, organism-based
Summary of the method: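 Seedlings were treated in wells with 1% acetone final and kept in foil-wrapped darkness at 26 °C for 7 days. They then received 5 min of white light (80 µmol s⁻¹ m⁻² PAR) and were returned to darkness for 1 h. Ten cotyledon pairs were weighed and extracted in DMSO in the dark. Chlorophyll was read at 645/663 nm and compared with the solvent control.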

[5] = test system: Allium cepa; assay: Phytotoxicity against Allium cepa (onion) assessed as inhibition of mitosis in root tips at 100 uM measured on day 7 of compound treatment by microscopy; format: functional, organism-based
Summary of the method: (§1)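 Ten surface-sterilized onion seeds were placed on filter paper in 6-cm dishes with 1 mL of water containing compound (final 0.05% acetone). Controls received water or acetone/water. Dishes were kept at 25 °C under a 16 h photoperiod at 173 µmol s⁻¹ m⁻². On day 7, root tips were fixed (HOAc/EtOH 1:3), hydrolyzed in 5 N HCl for 1 h, and Feulgen-stained with Schiff's reagent for 45 min. At least 1000 cells per slide were scored at 40×.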

[6] = test system: Lemna aequinoctialis; assay: Phytotoxicity against Lemna paucicostata assessed as growth inhibition at 100 uM after 4 to 5 days; format: functional, organism-based
Summary of the method: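 Hoagland medium at pH 5.5 was filter-sterilized in 6-well plates, with compound added in acetone or EtOH (1% final). Two three-frond colonies from 4- to 5-day-old stock cultures were placed per well. Total frond area was recorded by image analysis from day 0 to day 7.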

[7] = test system: Allium cepa; assay: Phytotoxicity against Allium cepa (onion) assessed as accumulation of cells at prophase in root tips at 33 uM measured on day 7 of compound treatment by microscopy; format: functional, organism-based; summary of the method: as §1
[8] = test system: Lactuca sativa; assay: Phytotoxicity against Lactuca sativa cv. Burpee's Iceberg (lettuce) assessed as reduction in radical length at 10 uM after 7 days by spectrophotometry relative to control; format: functional; set-up: scale not given: the % may be the effect or the level left
Summary of the method: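 Lettuce seeds were set in multiwell plates with test material supplied from acetone in DDI water (3% acetone final). Controls received acetone and water only. Plates were sealed and kept at 26 °C under continuous light at 173 µmol s⁻¹ m⁻² for 7 days. Root lengths, together with plant weight and chlorophyll content, were compared against untreated controls.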

[9] = test system: Allium cepa; assay: Phytotoxicity against Allium cepa (onion) assessed as accumulation of cells at metaphase in root tips at 33 uM measured on day 7 of compound treatment by microscopy; format: functional, organism-based; summary of the method: as §1
[10] = test system: Lactuca sativa; assay: Phytotoxicity against Lactuca sativa cv. Burpee's Iceberg (lettuce) assessed as blunt root tips at 10 uM after 7 days by spectrophotometry relative to control; format: functional, organism-based
[11] = test system: Lactuca sativa; assay: Phytotoxicity against Lactuca sativa cv. Burpee's Iceberg (lettuce) assessed as unbranched root tips at 10 uM after 7 days by spectrophotometry relative to control; format: functional, organism-based

Cn1c(-c2ccc3c(c2)OCO3)cc(=O)c2ccccc21
Activity [1]: Active | Activity [2]: Active | Activity [3]: Active | Activity [4]: inactive | inhibition [5]: Active | growth inhibition (GI) [6]: Active

COc1c2occc2cc2ccc(=O)oc12 [METHOXSALEN]
Activity [2]: Active | Activity [3]: Active | Activity [7]: Active | Activity [8]: 39% | Activity [9]: Active | Activity [4]: inactive | inhibition [5]: Active | Activity [10]: Active | Activity [11]: Active

COc1c2ccoc2cc2oc(=O)ccc12
Activity [2]: Active | Activity [8]: inactive | inhibition [5]: Active | Activity [10]: inactive | Activity [11]: inactive
